In ChEMBL document CHEMBL1148336, “3-Aminopyrazole inhibitors of CDK2/cyclin A as antitumor agents. 1. Lead finding” (J Med Chem, 2004):

Key:
Rattus norvegicus [1] = assay: In vivo maximum time required for clearance of compound after oral (po) administration at a dose of 10 mg/kg was measured in rats; type: ADME, organism-based; set-up: dose 10 mg/kg, route oral
Procedure, shortened: (§1)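 Male Sprague Dawley rats (~270), fasted overnight, received a single iv or oral dose in PEG400, 4% Tween 80/dextrose (60:40), three rats per route. Jugular/catheter blood was drawn predose and at 5, 15 and 30 min and 1, 2, 4, 6 and 24 h, and plasma was analysed by LC/MS/MS. Analysis was noncompartmental: Cmax/Tmax observed, AUC by linear trapezoidal rule, and F from dose-normalized oral/iv AUC.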

Rattus norvegicus [2] = assay: In vivo area under curve was determined for the compound after oral (po) administration at a dose of 10 mg/kg in rats; type: ADME, organism-based; set-up: dose 10 mg/kg, route oral; procedure, shortened: as §1
Rattus norvegicus [3] = assay: Maximal concentration in male Sprague-Dawley rats after 10 mg/kg oral dose; type: ADME, organism-based; set-up: dose 10 mg/kg, route oral; conditions: in vivo; procedure, shortened: as §1
[4] = In vivo retention time was evaluated for the compound after i.v. administration at a dose of 5 mg/kg was measured in rats; type: ADME, organism-based; set-up: dose 5 mg/kg, route intravenous; conditions: rat, iv; procedure, shortened: as §1
[5] = molecular target: Cyclin-dependent kinase 5/CDK5 activator 1 (Homo sapiens, UniProt Q00535); assay: Inhibition of Cyclin-dependent kinase 5-p35nck5a; type: protein-complex assay
Chain of Cyclin-dependent kinase 5/CDK5 activator 1 (Q00535 whole entry): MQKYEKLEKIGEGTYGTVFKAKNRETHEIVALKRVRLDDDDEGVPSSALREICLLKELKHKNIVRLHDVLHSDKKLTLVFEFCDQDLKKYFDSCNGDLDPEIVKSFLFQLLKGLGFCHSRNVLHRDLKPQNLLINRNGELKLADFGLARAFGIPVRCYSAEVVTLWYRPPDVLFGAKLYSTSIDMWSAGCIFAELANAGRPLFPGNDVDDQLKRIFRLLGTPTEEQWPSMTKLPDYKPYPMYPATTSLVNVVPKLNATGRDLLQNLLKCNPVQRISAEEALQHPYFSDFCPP
Chain of Cyclin-dependent kinase 5/CDK5 activator 1 (Q15078 whole entry, further chain): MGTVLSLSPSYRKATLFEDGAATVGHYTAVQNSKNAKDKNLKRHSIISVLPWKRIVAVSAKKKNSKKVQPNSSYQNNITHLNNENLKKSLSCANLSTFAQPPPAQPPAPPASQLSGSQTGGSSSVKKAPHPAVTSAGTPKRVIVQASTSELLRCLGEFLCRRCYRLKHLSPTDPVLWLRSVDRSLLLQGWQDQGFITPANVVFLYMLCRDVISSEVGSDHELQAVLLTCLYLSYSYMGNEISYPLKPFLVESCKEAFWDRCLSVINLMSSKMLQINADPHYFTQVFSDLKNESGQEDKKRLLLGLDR
Procedure, shortened: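 Recombinant CDK5/p25 expressed in insect cells, used at 4 nM with histone H1 substrate (5Km) and ATP/33P-γ-ATP (2Km). Run in Tris-HCl pH 7.4 buffer with MgCl2 and DTT, 1% DMSO, for 30–90 min at room temperature. 3-fold dilutions from 10 to 0.0015 μM. Product captured on streptavidin SPA beads and counted.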

[6] = molecular target: Inhibitor of nuclear factor kappa-B kinase subunit beta (Homo sapiens, UniProt O14920); assay: Inhibition of I-kappa-B-kinase beta activity
Chain of Inhibitor of nuclear factor kappa-B kinase subunit beta (O14920 whole entry): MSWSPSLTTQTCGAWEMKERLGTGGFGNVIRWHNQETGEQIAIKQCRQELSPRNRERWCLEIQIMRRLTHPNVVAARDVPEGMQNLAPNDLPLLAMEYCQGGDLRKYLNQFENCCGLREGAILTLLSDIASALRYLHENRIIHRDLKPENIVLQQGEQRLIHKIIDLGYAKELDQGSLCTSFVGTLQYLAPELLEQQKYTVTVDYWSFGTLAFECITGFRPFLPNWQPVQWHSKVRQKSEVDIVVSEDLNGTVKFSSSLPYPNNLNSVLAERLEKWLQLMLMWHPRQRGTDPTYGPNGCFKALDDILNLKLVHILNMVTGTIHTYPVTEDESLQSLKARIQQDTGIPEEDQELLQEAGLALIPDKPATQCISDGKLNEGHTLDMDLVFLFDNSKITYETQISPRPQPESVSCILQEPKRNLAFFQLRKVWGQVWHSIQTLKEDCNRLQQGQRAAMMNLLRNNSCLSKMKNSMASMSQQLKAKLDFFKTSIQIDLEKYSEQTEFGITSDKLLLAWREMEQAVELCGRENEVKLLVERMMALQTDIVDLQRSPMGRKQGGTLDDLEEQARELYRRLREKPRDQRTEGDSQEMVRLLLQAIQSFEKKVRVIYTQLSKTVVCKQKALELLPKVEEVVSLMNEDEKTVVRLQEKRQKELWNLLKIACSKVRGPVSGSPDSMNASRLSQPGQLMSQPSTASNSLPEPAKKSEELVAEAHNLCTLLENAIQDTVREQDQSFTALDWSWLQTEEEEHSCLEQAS
Procedure, shortened: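 ATP/33P-γ-ATP 2Km, substrate 5Km, 1% DMSO, 10–0.0015 μM compound, 30–90 min at room temperature. SPA detection.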

[7] = molecular target: Insulin-like growth factor 1 receptor (Homo sapiens, UniProt P08069); assay: Inhibition of Insulin-like growth factor I receptor
Procedure, shortened: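 IGF1R (6 nM, insect-cell recombinant) phosphorylating IRStide in 50 mM Hepes pH 7.5, 3 mM MnCl2, 1 mM DTT, 3 μM NaVO3. 33P-ATP mix at 2Km, substrate 5Km, 1% DMSO. Compound in 3-fold series from 10 μM, 30–90 min at room temperature. SPA counting.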

[8] = molecular target: Mitogen-activated protein kinase 14 (Homo sapiens, UniProt Q16539); assay: Inhibition of Mitogen-activated protein kinase p38 alpha
Chain of Mitogen-activated protein kinase 14 (Q16539 whole entry): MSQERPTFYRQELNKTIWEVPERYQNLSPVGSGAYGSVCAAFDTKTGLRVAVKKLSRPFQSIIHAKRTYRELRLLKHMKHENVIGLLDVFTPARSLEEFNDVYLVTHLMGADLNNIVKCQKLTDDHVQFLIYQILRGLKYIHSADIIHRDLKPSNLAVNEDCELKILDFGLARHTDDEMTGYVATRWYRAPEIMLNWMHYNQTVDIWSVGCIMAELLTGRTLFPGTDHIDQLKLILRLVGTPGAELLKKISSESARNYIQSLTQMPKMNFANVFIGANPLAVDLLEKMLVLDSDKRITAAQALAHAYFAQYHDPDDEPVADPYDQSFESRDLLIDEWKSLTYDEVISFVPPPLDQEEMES
Procedure, shortened: (§2)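 Radiometric kinase assay. Enzyme (0.7–100 nM) and substrate (5Km) incubated with ATP/33P-γ-ATP (2Km) and compound serially diluted 3-fold from 10 to 0.0015 μM, 1% DMSO, 30–90 min at room temperature. Product separated by SPA, Dowex or phosphocellulose filter, then counted.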

[9] = molecular target: RAC-alpha serine/threonine-protein kinase (Homo sapiens, UniProt P31749); assay: Inhibition of Protein kinase B (Akt-1)
Chain of RAC-alpha serine/threonine-protein kinase (P31749 whole entry): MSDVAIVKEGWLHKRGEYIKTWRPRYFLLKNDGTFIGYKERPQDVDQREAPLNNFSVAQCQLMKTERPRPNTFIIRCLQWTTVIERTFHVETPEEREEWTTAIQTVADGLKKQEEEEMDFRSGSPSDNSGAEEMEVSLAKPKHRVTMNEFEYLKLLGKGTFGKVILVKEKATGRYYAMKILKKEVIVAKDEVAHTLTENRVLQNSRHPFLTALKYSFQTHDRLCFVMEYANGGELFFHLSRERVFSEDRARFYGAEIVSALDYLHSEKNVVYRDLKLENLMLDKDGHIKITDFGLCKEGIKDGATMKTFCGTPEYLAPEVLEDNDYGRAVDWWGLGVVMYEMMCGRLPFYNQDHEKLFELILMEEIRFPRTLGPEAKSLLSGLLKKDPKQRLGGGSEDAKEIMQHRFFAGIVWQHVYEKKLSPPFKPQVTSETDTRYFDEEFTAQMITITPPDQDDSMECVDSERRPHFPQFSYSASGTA
Procedure, shortened: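 Recombinant AKT-1 (insect cells), 5 nM, with AKTtide in 10 mM Tris-HCl pH 7.4, 10 mM MgCl2, 7.4 mM DTT. ATP/33P-γ-ATP at 2Km, substrate at 5Km, 1% DMSO. 3-fold dilutions from 10 μM, 30–90 min at room temperature. Dowex resin separation, supernatant radioactivity counted.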

[10] = molecular target: Serine/threonine-protein kinase Chk1 (Homo sapiens, UniProt O14757); assay: Inhibition of Serine/threonine-protein kinase Chk1
Chain of Serine/threonine-protein kinase Chk1 (O14757 whole entry): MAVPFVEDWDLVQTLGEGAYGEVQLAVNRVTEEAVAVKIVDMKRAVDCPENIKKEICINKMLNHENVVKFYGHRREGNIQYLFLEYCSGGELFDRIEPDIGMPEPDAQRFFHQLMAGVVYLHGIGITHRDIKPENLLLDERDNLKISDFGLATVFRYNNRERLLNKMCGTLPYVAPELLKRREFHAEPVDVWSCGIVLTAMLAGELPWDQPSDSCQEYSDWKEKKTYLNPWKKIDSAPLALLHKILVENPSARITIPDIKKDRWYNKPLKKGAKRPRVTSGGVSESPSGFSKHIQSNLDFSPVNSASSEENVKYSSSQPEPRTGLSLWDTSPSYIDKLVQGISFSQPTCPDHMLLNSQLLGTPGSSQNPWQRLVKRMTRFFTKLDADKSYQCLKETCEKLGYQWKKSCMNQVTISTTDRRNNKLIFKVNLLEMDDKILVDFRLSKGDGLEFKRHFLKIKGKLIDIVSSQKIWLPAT
Procedure, shortened: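 ATP/33P-γ-ATP 2Km, substrate 5Km, 1% DMSO, compound 10–0.0015 μM, 30–90 min at room temperature. SPA.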

[11] = molecular target: Tyrosine-protein kinase ABL (Homo sapiens, UniProt P00519+P42684); assay: Inhibition of V-abl tyrosine kinase (ABL); type: protein assay
Procedure, shortened: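 ABL at 1.2 nM, recombinant from insect cells, with MBP in 50 mM Hepes pH 7.5, 3 mM MgCl2, 3 mM MnCl2, 1 mM DTT, 3 μM NaVO3. 2Km ATP/33P-γ-ATP, 5Km substrate, 1% DMSO. 3-fold series from 10 μM, 30–90 min at room temperature. SPA readout.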

[12] = molecular target: Vascular endothelial growth factor receptor 2 (Homo sapiens, UniProt P35968); assay: Inhibition of VEGFR-2 kinase activity; procedure, shortened: as §2
Chain of Vascular endothelial growth factor receptor 2 (P35968 whole entry): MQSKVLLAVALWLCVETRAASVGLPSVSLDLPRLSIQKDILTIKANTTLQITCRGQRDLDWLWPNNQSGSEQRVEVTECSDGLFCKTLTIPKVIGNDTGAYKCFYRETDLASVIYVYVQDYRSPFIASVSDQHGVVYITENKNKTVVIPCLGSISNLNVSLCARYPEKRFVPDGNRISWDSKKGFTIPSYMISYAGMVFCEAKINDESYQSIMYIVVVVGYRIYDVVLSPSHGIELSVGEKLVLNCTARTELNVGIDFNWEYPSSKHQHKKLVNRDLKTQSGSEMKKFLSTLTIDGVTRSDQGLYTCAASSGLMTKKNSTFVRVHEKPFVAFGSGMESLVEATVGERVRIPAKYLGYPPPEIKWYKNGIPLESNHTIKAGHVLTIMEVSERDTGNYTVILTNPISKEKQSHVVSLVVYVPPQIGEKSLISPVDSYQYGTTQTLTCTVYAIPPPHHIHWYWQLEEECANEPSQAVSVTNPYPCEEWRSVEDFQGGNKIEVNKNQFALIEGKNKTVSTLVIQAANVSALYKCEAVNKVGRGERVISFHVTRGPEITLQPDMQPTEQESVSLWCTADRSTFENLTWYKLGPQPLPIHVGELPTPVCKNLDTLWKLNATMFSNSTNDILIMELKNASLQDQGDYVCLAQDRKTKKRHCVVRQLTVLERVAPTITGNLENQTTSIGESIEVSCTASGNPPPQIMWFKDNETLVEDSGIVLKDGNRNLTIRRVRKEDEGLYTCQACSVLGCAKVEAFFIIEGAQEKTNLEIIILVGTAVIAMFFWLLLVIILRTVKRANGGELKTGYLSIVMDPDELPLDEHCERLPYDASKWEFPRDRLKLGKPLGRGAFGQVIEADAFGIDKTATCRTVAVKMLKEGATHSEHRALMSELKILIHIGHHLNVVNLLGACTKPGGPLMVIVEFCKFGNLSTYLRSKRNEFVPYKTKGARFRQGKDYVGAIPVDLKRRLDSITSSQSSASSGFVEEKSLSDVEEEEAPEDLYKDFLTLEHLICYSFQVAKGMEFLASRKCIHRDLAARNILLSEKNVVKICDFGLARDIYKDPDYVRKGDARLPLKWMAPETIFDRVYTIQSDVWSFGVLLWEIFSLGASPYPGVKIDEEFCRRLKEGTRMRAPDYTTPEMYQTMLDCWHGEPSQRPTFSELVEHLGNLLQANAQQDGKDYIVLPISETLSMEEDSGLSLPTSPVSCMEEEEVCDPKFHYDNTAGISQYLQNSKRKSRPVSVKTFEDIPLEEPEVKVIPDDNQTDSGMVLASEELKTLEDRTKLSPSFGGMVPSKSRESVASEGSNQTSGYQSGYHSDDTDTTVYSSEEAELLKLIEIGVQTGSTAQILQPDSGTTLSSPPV

Rattus norvegicus [13] = assay: In vivo half-life period for compound after oral (po) administration at a dose of 10 mg/kg was measured in rats; type: ADME, organism-based; set-up: dose 10 mg/kg, route oral; procedure, shortened: as §1
Rattus norvegicus [14] = assay: In vivo area under curve was determined for the compound after i.v. administration at a dose of 5 mg/kg in rats; type: ADME, organism-based; set-up: dose 5 mg/kg, route intravenous; conditions: iv; procedure, shortened: as §1
[15] = molecular target: Cyclin-dependent kinase 4/cyclin D1 (Homo sapiens, UniProt P11802)
Chain of Cyclin-dependent kinase 4/cyclin D1 (P11802 whole entry): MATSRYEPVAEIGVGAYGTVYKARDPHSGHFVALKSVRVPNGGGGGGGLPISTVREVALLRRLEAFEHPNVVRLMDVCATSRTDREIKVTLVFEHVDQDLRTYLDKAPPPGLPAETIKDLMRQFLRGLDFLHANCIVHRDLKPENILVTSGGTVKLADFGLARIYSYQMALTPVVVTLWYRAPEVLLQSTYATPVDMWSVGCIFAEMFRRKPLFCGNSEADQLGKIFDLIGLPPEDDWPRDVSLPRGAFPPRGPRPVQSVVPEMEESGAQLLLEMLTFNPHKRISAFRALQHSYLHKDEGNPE
Chain of Cyclin-dependent kinase 4/cyclin D1 (P24385 whole entry, further chain): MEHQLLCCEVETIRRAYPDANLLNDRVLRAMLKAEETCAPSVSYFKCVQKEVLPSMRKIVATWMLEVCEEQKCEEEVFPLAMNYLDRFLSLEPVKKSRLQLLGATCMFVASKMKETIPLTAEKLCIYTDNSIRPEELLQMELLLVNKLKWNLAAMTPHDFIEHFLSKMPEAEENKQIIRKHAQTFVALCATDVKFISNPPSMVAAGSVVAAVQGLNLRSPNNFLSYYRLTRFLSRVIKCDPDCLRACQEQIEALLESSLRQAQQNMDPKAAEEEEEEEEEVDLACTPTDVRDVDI

Question: With `O=C(Cc1ccc2ccccc2c1)Nc1cc(C2CC2)n[nH]1` as the molecule, how does the T max (Rattus norvegicus [1]) read?
Answer: 1.39 h

Question: And the AUC total (Rattus norvegicus [2])?
Answer: 38.18 µM·h

Question: And the Cmax (Rattus norvegicus [3])?
Answer: 9.63 µM

Question: What about the MRT [4] of the same molecule?
Answer: 1.31 h

Question: And the IC50 [5]?
Answer: 114 nM

Question: And the IC50 [6]?
Answer: > 10 µM

Question: What about the IC50 [7] of the same molecule?
Answer: > 10 µM

Question: And the IC50 [8]?
Answer: > 10 µM

Question: And the IC50 [9]?
Answer: > 10 µM

Question: What about the IC50 [10] of the same molecule?
Answer: > 10 µM

Question: And the IC50 [11]?
Answer: > 10 µM

Question: And the IC50 [12]?
Answer: > 10 µM

Question: What about the T1/2 (Rattus norvegicus [13]) of the same molecule?
Answer: 2.38 h

Question: What about the AUC total (Rattus norvegicus [14]) of the same molecule?
Answer: 21.24 µM·h

Question: What about the IC50 [15] of the same molecule?
Answer: > 10 µM
